# Only some compounds are listed: those with a hit (about 2.9% of all), similar ones and a draw of the others.
# Arrestin-AP2 inh: human beta-arrestin and AP2 interaction inhibition; 340,000 compounds, 0.31% hits; FITC-arrestin peptide / GST-AP2 beads, flow cytometry; AP2 beta2 appendage carries R879A mutation; inhibition, % at 10 µM; AID 504490;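 active = inhibition above a set limit, near 3 SD of compounds lacking own fluorescence, cut at about 54% in these data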;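 also: plate controls were DMSO wells for no effect and 5 µM unlabelled arrestin peptide for full effect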
#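 test system = AP2 appendage R879A on GSH beads | buffer or medium = PBS plus Tween 20 (0.05%) and BSA (0.1%) | incubation = 12 min plus 1 h, RT | detection = bead flow cytometry, FITC channel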
# ADAM10 inh: inhibitors of human ADAM10. recombinant ADAM10, EDANS/DABCYL FRET peptide cleavage, 3 h. inhibition, % at 7 µM. 370,000 compounds, 0.62% hits;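 active = inhibition above a per-campaign cutoff equal to the mean of compounds falling between control-based bounds plus 3 SD, cut at about 20% in these data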;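 also: 0% = DMSO wells while the 100% control is not disclosed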
# FAS TE block: FAS thioesterase (human) inhibition; recombinant FAS-TE, OMFH fluorogenic substrate, fluorescence endpoint; 360,000 compounds, 0.67% hits; P49327; inhibition, % at 15 µM; AID 602261;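 active = compounds whose normalised, plate-corrected inhibition of enzyme fluorescence in the single-dose primary screen is 50% or more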;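 also: 0% = DMSO with enzyme and 100% = substrate without enzyme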
# CaV13 FRET inh: Primary screen for inhibitors of IQ motif and Ca2+-dependent inactivation inhibitor domain binding in CACNA1D, Förster resonance energy transfer in living cells, …; HEK cells, CFP/YFP FRET ICDI-IQ, plate reader, 10 min; percent FRET-ratio fall versus neutral wells; inhibition, % at 12.3 µM; 340,000 compounds, 0.098% hits;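 active = mean replicate inhibition of at least 30% and at least 1% of replicates passing that level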;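 also: 0% = median of the neutral control wells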
# ADAM17 inh: inhibits human ADAM17; inhibition, % at 6.95 µM; 370,000 compounds, 0.83% hits; P78536; recombinant ADAM17, EDANS/DABCYL FRET peptide cleavage;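 active = inhibition above the mean of compounds lying between control limits plus 3 SD, set per campaign, cut at about 8.5% in these data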;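 also: 0% = DMSO-only wells as the low control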
# Target sequence (P78536 215-824 limits assumed): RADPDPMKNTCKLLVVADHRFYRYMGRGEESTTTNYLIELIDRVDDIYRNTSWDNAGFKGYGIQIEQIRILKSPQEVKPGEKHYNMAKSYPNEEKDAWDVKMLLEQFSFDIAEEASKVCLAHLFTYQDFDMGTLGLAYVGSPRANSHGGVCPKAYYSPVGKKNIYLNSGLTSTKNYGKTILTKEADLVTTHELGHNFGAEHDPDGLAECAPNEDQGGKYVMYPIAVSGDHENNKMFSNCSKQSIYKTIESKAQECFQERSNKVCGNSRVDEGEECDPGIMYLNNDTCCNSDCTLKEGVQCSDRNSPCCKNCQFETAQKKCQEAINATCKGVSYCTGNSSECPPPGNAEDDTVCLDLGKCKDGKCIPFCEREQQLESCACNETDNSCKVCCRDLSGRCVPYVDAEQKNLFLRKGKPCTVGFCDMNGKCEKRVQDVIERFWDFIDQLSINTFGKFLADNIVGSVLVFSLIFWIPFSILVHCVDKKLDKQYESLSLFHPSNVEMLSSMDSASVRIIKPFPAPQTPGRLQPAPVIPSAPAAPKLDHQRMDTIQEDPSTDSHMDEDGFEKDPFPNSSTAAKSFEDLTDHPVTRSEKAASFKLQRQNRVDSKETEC
# NRP1-CendR mod: modulators of CendR peptide binding to human neuropilin-1; 360,000 compounds, 0.85% hits; AID 602438; FAM-RPARPAR peptide binding to NRP-1, fluorescence polarization; inhibition, % at 25 µM;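 active = inhibition or corrected inhibition above about 18%, plus a signal ratio from 0.5 to 1.5, limit read from the data, passing the limit was not always enough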
# FAS-TE conf: confirmation of human fatty acid synthase thioesterase inhibitors | 2,300 compounds, 45% hits | recombinant FAS-TE, OMFH fluorogenic substrate, fluorescence | shares compounds with FAS TE block | inhibition, % at 15 µM;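 active = compounds inhibiting the enzyme by at least 50% at 15 µM in any one of the replicates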;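 also: 0% = enzyme with DMSO only and 100% = wells lacking enzyme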
# ADAM10 confirm: human ADAM10 inhibition, confirmation. shares compounds with ADAM10 inh. ADAM10 QFRET peptide cleavage, EDANS fluorescence. inhibition, % at 6.95 µM. 2,100 compounds, 1% hits;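 active = inhibition above about 20% chosen separately for each screening run, limit read from the data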;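 also: 0% = DMSO wells and 100% = marimastat wells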
# ADAM17 ctr: ADAM17 inhibition, counter-screen for ADAM10 exosite hits; shares compounds with ADAM10 inh; ADAM17 QFRET peptide cleavage, EDANS fluorescence; inhibition, % at 6.95 µM; 2,100 compounds, 0.5% hits; AID 743214;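 active = mean triplicate inhibition above the solvent-only control wells' mean plus 3 SD, cut at about 12% in these data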;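 also: 0% = DMSO wells and 100% = marimastat wells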
# ADAM10 counter: inhibits human ADAM10 in ADAM17 exosite counter-screen; 2,900 compounds, 47% hits; shares compounds with ADAM17 inh; recombinant ADAM10, EDANS/DABCYL FRET peptide cleavage, 3 h; inhibition, % at 6.95 µM; AID 743256;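 active = mean inhibition over the triplicate runs exceeds the activity threshold set in the earlier primary screen, cut at about 20% in these data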;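 also: 0% = DMSO wells and 100% = marimastat wells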
# ADAM17 confirm: confirmation of inhibitors of human ADAM17. shares compounds with ADAM17 inh. recombinant ADAM17, EDANS/DABCYL QFRET peptide cleavage. inhibition, % at 6.95 µM. 2,900 compounds, 65% hits. AID 743257;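 active = mean inhibition across replicates above the hit cutoff set in the primary screen, cut at about 8.5% in these data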;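 also: 0% = DMSO wells and 100% = marimastat wells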
# * = called active by the depositor; · = no result given.
SMILES,Arrestin-AP2 inh,ADAM10 inh,FAS TE block,CaV13 FRET inh,ADAM17 inh,NRP1-CendR mod,ADAM10 confirm,ADAM17 ctr,ADAM10 counter,ADAM17 confirm,others
O=C1NCN(c2ccccc2)C12CCN(C(c1cccs1)c1nnnn1-c1ccc3c(c1)OCCO3)CC2 (configuration not stated),·,20,62*,-6,9.0*,21,·,·,29*,13*,FAS-TE conf=22
COC(=O)C1=C(c2ccccc2OCc2ccccc2)C[C@@H]2CC[C@H]1N2C(=O)NCCc1ccc(F)cc1,-1,21*,18,-3,10.0*,-11,4,2,16,7,
COC(=O)C1=C(c2ccc(-c3ccccc3)c(F)c2)C[C@@H]2CC[C@H]1N2C(=O)NCCOc1ccccc1Cl,3,28*,40,-10,17*,3,7,2,28*,17*,
OCCN1C2CCC1CC(O)(c1ccc(F)cc1)C2 (configuration not stated),11,-2,-9,-5,-2,10,·,·,·,·,
COC(=O)C1=C(c2ccc(-c3ccccc3)c(F)c2)C[C@@H]2CC[C@H]1N2C(=O)NCCO,-7,7,-11,-6,1,4,·,·,·,·,
CCN(CCNc1ccc([N+](=O)[O-])c2cccnc12)S(=O)(=O)c1ccc(Cl)cc1,-1,22*,21,-5,7,-2,5,1,·,·,
COc1cccc(NP(=O)(Oc2ccccc2Cl)Oc2ccccc2Cl)c1,12,23*,33,-5,10*,7,8,3,45*,18*,
Cc1cc(N2CCNC[C@@H]2C)ccc1N1CCN[C@@H](C)C1,·,-9,·,-2,-6,·,·,·,·,·,
COC(=O)C1=C(c2cc3ccccc3s2)C[C@@H]2CC[C@H]1N2C(=O)NCc1ccc(C(F)(F)F)cc1,-6,24*,38,-7,12*,4,6,2,15,12*,
O=C1NCN(c2ccccc2)C12CCN(C(c1ccnc3ccccc13)c1nnnn1Cc1ccccc1)CC2 (configuration not stated),·,-11,7,-9,-4,7,·,·,·,·,
O=C1NCN(c2ccccc2)C12CCN(C(c1cccc3ccccc13)c1nnnn1Cc1ccccc1)CC2 (configuration not stated),·,21*,79*,-6,9.9*,10,11,4,41*,17*,FAS-TE conf=4
COc1cccc(NP(=O)(Oc2ccccc2)Oc2ccccc2)c1,25,14,10,-5,7,1,·,·,·,·,
COc1ccc(-n2nnnc2C(c2cccc3ccccc23)N2CCC3(CC2)C(=O)NCN3c2ccccc2)cc1 (configuration not stated),·,21*,84*,-8,9,0,10,3,·,·,FAS-TE conf=16
CCCNC(=O)N1[C@H]2CC[C@@H]1C(C(=O)OC)=C(c1ccc(-c3ccccc3)c(F)c1)C2,5,26*,7,-9,16*,10,0,0,19,10*,
Cc1ccc(NP(=O)(Oc2ccccc2F)Oc2ccccc2F)cc1,-1,21*,28,-8,3,2,1,0,·,·,
C=CCN1CC[C@]23c4c5ccc(O)c4OC2C(=O)CC[C@@]3(O)[C@H]1C5 (some centres not stated),·,-5,·,·,-1,·,·,·,·,·,
Cc1ccc(NP(=O)(Oc2ccccc2)Oc2ccccc2)cc1,34,1,-2,-2,-1,-1,·,·,·,·,
CCCCn1nnnc1C(c1cccc2ccccc12)N1CCC2(CC1)C(=O)NCN2c1ccccc1 (configuration not stated),·,-8,22,-4,0,4,·,·,·,·,
CC(c1ccccc1)n1cc(C(=O)NC2CCCC2)nn1 (configuration not stated),·,9,·,·,1,·,·,·,·,·,
O=C1C2CC=CCC2C(=O)N1SC(Cl)(Cl)Cl (configuration not stated),·,5,·,·,-2,·,·,·,·,·,
CCC1C(c2ccccc2)NC(c2ccccc2)CC1(O)c1ccc(F)cc1 (configuration not stated),-4,21*,28,-5,5,-17,4,1,·,·,
O=c1[nH]c2ccccc2n1C1CCN(C(c2nnnn2-c2ccc3c(c2)OCCO3)C2CC2)CC1 (configuration not stated),·,-3,10,-5,1,1,·,·,·,·,
O=S(=O)(c1ccc2ccccc2c1)N1Cc2cc(Br)ccc2-n2nncc2C1,·,-15,·,-4,-7,·,·,·,·,·,
CCc1ccc(NP(=O)(Oc2ccccc2F)Oc2ccccc2F)cc1,-14,26*,34,0,12*,0,6,2,35*,20*,
CC(C)(C)c1cc(O)ccc1O,·,-11,·,-4,-7,·,·,·,·,·,
SMILES,Arrestin-AP2 inh,ADAM10 inh,FAS TE block,CaV13 FRET inh,ADAM17 inh,NRP1-CendR mod,ADAM10 confirm,ADAM17 ctr,ADAM10 counter,ADAM17 confirm,others
COC(=O)C1=C(c2ccc(F)cc2OCc2ccccc2)C[C@@H]2CC[C@H]1N2C(=O)NCc1ccccc1OC,2,28*,23,-6,15*,14,4,2,21*,13*,
N#Cc1ccc2nc(-c3ccc(CN4CCC(n5nnc6ccccc65)CC4)cc3)c(-c3ccccc3)nc2c1,·,-49,·,-9,-13,·,·,·,·,·,
COC(=O)C1=C(c2ccc(F)cc2OCc2ccccc2)C[C@@H]2CC[C@H]1N2C(=O)NCc1ccccc1,-4,18,23,-10,0,0,·,·,·,·,
CCC(=Nc1cc(OC)ccc1OC)c1c(O)[nH]c(=O)[nH]c1=O,-2,21*,-10,-3,1,-7,2,0,·,·,
O=C(NCCN1CCC2(CC1)C(=O)NCN2c1ccccc1)c1cccnc1Cl,·,-14,·,-13,-2,·,·,·,·,·,
Cc1nc2ccc(Br)cc2c(=O)n1-c1ccc([N+](=O)[O-])c(C(F)(F)F)c1,42,23*,10,-16,5,-3,1,0,·,·,

# Source: PubChem
